Data on 17 compounds can be found in ChEMBL document CHEMBL1122673, “Synthesis of a novel series of (aryloxy)propanolamines: new selective beta 2-blocking agents” (J Med Chem, 1984).

Structures are written as SMILES.

Experiment [1] is described as follows: Compound was determined for heart rate with respect to propanol. In kind it is functional. In a few lines:
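Urethane-anesthetized animals (1.25 g/kg ip). Carotid blood pressure was recorded, and heart rate was taken from pulse pressure. Three isoproterenol doses (10 µg/kg iv) set the control mean heart-rate rise and diastolic fall. Antagonist was given as four cumulative iv doses, with isoproterenol 10 min after each. The next dose followed return to baseline. Groups of ≥4 animals.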

Experiment [2] is filed under the species Cavia porcellus. Nature of the experiment: (§1) In vitro evaluation on guinea pig trachea. EC50 which is the molar concentration required to give 50% inhibition of the isoproterenol response (1x10E-6M) was determined. The class given is functional, organism-based. Put shortly: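 Isolated guinea pig tracheal spirals were held at 1.50 g initial tension (resting 0.4–0.6 g) in Tyrode at 37 °C, gassed with O2/CO2 95:5, and contracted with acetylcholine 3 × 10^-6 M. Antagonist was added 15 min before Ach. Isoproterenol 3 × 10^-8 to 3 × 10^-6 M was added at maximal contraction. EC50 came from four points, with ≥4 preparations per group.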

For experiment [3], the species on record is Cavia porcellus. The experiment is described as §1. In kind it is functional. Conditions: read-out: ED50 (the source's name). In a few lines: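 Isolated guinea pig tracheal spirals were held at 1.50 g initial tension (resting 0.4–0.6 g) in Tyrode at 37 °C, gassed with O2/CO2 95:5, and contracted with acetylcholine 3 × 10^-6 M. Antagonist was added 15 min before Ach. Isoproterenol 3 × 10^-8 to 3 × 10^-6 M was added at maximal contraction.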

Take `CC(C)NCC(O)COc1ccc2c(c1)[C@@H]1CCCCC[C@H]21` (some centres undefined): in experiment [1], the Ratio was determined as 0.02. The compound also displayed an EC50 in the experiment filed under Cavia porcellus [2] of 417 nM.

Take `CCCC(=O)Nc1ccc(OCC(O)CNC(C)C)c2c1[C@H]1CCCCC[C@@H]21` (some centres undefined): the EC50 in the experiment listed under Cavia porcellus [3] was found to be 341 nM. In the case of `CC(C)NCC(O)COc1ccc2c(c1)[C@@H]1CCCC[C@H]21` (some centres undefined), the EC50 in the experiment listed under Cavia porcellus [2] was found to be 502 nM. With `CC(C)(C)NCC(O)COc1cccc2c1[C@@H]1CCCCC[C@H]21` (some centres undefined), in experiment [1], the Ratio is on record as 0.57. In the experiment listed under Cavia porcellus [2], this compound yielded an EC50 of 45.7 nM. Compound `CC(C)(C)NCC(O)COc1ccc2c(c1)[C@@H]1CCCC[C@H]21` (some centres undefined) showed an EC50 in the experiment filed under Cavia porcellus [2] of 201 nM. As for `COc1ccc(CCNCC(O)COc2cccc3c2[C@@H]2CCCCC[C@]32O)cc1OC` (some centres undefined), the Ratio in experiment [1] was found to be 0.68. In addition, in the experiment filed under Cavia porcellus [3], the EC50 is 260 nM. As for `CC(C)NCC(O)COc1cccc2c1[C@@H]1CCCCC[C@]21O` (some centres undefined), the Ratio in experiment [1] worked out at 0.8. For the same compound, the EC50 in the experiment listed under Cavia porcellus [3] is 1.3 nM. Regarding `CC(C)(C)NCC(O)COc1ccc2c(c1)[C@@H]1CCCCC[C@H]21` (some centres undefined), in the experiment filed under Cavia porcellus [3], the EC50 worked out at 1380 nM. `CC(C)(C)NCC(O)COc1cccc2c1[C@]1(O)CCCC[C@H]21` (some centres undefined): in the experiment listed under Cavia porcellus [3], the EC50 worked out at 115 nM.

On to `CC(C)NCC(O)COc1cccc2c1[C@@H]1CCCC[C@H]21` (some centres undefined), for which, in the experiment listed under Cavia porcellus [2], the EC50 turned out to be 70 nM.

Consider `CC(C)(C)NCC(O)COc1cccc2c1[C@]1(O)CCCCC[C@H]21` (some centres undefined), for which, in experiment [1], the Ratio is recorded as 0.08. The EC50 in the experiment filed under Cavia porcellus [3] came to 5.49 nM. As for `CC(C)(C)NCC(O)COc1cccc2c1[C@@H]1CCCCC[C@]21O` (some centres undefined), the Ratio in experiment [1] is given as 0.42. In the experiment filed under Cavia porcellus [3], the EC50 worked out at 1.26 nM.

Take `CC(C)NCC(O)COc1cccc2c1[C@@H]1CCCCC[C@H]21` (some centres undefined): the Ratio in experiment [1] is listed as 0.46. This compound also registered an EC50 in the experiment listed under Cavia porcellus [2] of 2 nM. For `CC(C)NCC(O)COc1ccc2ccccc2c1` (centres undefined), the EC50 in the experiment listed under Cavia porcellus [3] was 55 nM. Take `CC(C)NCC(O)COc1cccc2c1[C@]1(O)CCCCC[C@H]21` (some centres undefined): in the experiment listed under Cavia porcellus [3], the EC50 is 130 nM.

The compound `COc1ccc(CCNCC(O)COc2cccc3c2[C@@H]2CCCCC[C@H]32)cc1OC` (some centres undefined) displayed an EC50 in the experiment filed under Cavia porcellus [2] of 1100 nM. For the compound `COc1ccc(CCNCC(O)COc2cccc3c2[C@]2(O)CCCCC[C@H]32)cc1OC` (some centres undefined), the EC50 in the experiment filed under Cavia porcellus [3] was 7010 nM.
